{"source": "paper PMC8526916", "about": "(International Journal for Parasitology: Drugs and Drug …, 2021)", "key": {"BKI-1294 plasma exposure": {"assay": "BKI-1294 plasma exposure", "format": "in vivo, sheep", "conditions": "G1", "outline": "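Rasa Aragonesa ewes (12 months, seronegative), challenged i.v. with Nc-Spain7 tachyzoites. From 48 h pi, test compound was given orally by oro-ruminal probe at 100 mg/kg, 5 doses every other day. Heparinized blood was sampled at set times and plasma analysed by LC-MS/MS. Troughs were taken 48 h after each dose; values are mean ± S.D.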"}, "[1]": {"assay": "Plasma protein binding by equilibrium dialysis, mouse plasma", "format": "in vitro ADME", "conditions": "5 μM", "outline": "(§1)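 Test compound in DMSO was spiked into plasma at 5 μM; an aliquot of spiked plasma served as the 100% recovery standard. Samples were matrix-matched, extracted in 80% acetonitrile with internal standard and quantified by UPLC-MS/MS. Fraction bound = bound/(unbound + bound), corrected for matrix dilution.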"}, "[2]": {"assay": "Plasma protein binding by equilibrium dialysis, rat plasma", "format": "in vitro ADME", "conditions": "5 μM", "outline": "as §1"}, "[3]": {"assay": "Plasma protein binding by equilibrium dialysis, dog plasma", "format": "in vitro ADME", "conditions": "5 μM", "outline": "as §1"}, "[4]": {"assay": "Plasma protein binding by equilibrium dialysis, human plasma", "format": "in vitro ADME", "conditions": "5 μM", "outline": "as §1"}, "[5]": {"assay": "Safety monitoring of treated pregnant sheep", "format": "in vivo", "outline": "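Infected pregnant ewes received test compound orally at 100 mg/kg, 5 doses every other day from 48 h pi; uninfected controls received vehicle. A veterinarian observed animals daily for faecal consistency, blood in faeces and behavioural changes. Rectal temperature was taken daily to day 14 pi, then weekly; >40 °C counted as fever.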"}, "[6]": {"system": "Neospora caninum Nc-Spain7 tachyzoites", "assay": "Rectal temperatures and fever in N. caninum-infected pregnant sheep", "format": "in vivo", "conditions": "days 5, 7 and 9 pi"}, "IFNγ": {"system": "IFNγ", "assay": "Peripheral blood cell stimulation assay, IFNγ production", "format": "in vivo, sheep", "outline": "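Heparinized jugular blood from dams was sampled before infection, at 3, 5, 7 and 10 days pi, then weekly. Blood was cultured with soluble N. caninum antigen or ConA for 24 h at 37 °C, 5% CO2, and IFNγ measured in supernatants by enzyme immunoassay. Analysis: repeated-measures two-way ANOVA to day 28 pi, one-way ANOVA afterwards; mean ± S.D.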"}, "[7]": {"system": "N. caninum soluble antigens", "assay": "In-house indirect ELISA, IgG against N. caninum soluble antigens in dams", "format": "in vivo, sheep", "outline": "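Dam sera were collected before infection, at 3, 5, 7 and 10 days pi, then weekly. Plates were coated with soluble N. caninum antigen and blocked; sera were diluted 1:100 in 1% BSA in PBS with 0.05% Tween 20. Detection used HRP anti-goat/sheep IgG (1:20000) with ABTS, stopped with 0.3 M oxalic acid, read at OD405 and expressed as RIPC. Analysis: repeated-measures two-way ANOVA to day 28 pi, one-way ANOVA after.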"}, "NcSAG1": {"system": "NcSAG1", "assay": "Commercial TgSAG1 ELISA, anti-NcSAG1 IgG in dams", "format": "in vivo, sheep", "conditions": "days 21 (P < 0.01) and 42 pi (P < 0.05)"}, "[8]": {"system": "Neospora caninum Nc-Spain7 tachyzoites", "assay": "Foetal survival in pregnant sheep infected with N. caninum at mid-pregnancy", "format": "in vivo"}, "Neospora caninum": {"system": "Neospora caninum", "assay": "qPCR parasite burden in placentomes and foetal brain", "format": "in vivo", "conditions": "aborted sheep", "outline": "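DNA was extracted by paramagnetic-particle capture from 50–100 mg of foetal brain (three replicates each) and six placental samples per dam. Samples were screened by nested Nc5-PCR (337 bp product), with 10, 1 and 0.1 tachyzoite-equivalent controls in 100 ng sheep DNA and an uninfected-group negative. PCR-positive samples were quantified by real-time PCR; burdens compared by Mann–Whitney test.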"}, "[9]": {"system": "Toxoplasma gondii oocysts", "conditions": "sheep infected with T. gondii oocysts during pregnancy; ref Sánchez-Sánchez et al., 2019; cited from earlier work"}, "Nc-Spain7 isolate": {"system": "Nc-Spain7 isolate", "conditions": "in vitro, ref Winzer et al., 2015; cited from earlier work"}, "[10]": {"conditions": "mice; ref Vidadala et al., 2016; cited from earlier work"}, "[11]": {"conditions": "ref Schaefer et al., 2016; cited from earlier work"}, "[12]": {"conditions": "pregnant sheep; ref Sánchez-Sánchez et al., 2019; cited from earlier work"}}}
{"smiles": "CCOc1ccc2cc(-c3nn(CC4CCN(C)CC4)c4ncnc(N)c34)ccc2c1", "note": "[BKI-1294]", "values": [{"measurement": "trough plasma concentrations", "setting": "BKI-1294 plasma exposure; 48 h after 1st oral dose of 100 mg/kg", "value": "0.7 ± 0.4", "unit": "µM"}, {"measurement": "trough plasma concentrations", "setting": "BKI-1294 plasma exposure; 48 h after 2nd oral dose of 100 mg/kg", "value": "0.7 ± 0.4", "unit": "µM"}, {"measurement": "trough plasma concentrations", "setting": "BKI-1294 plasma exposure; 48 h after 3rd oral dose of 100 mg/kg", "value": "0.9 ± 0.5", "unit": "µM"}, {"measurement": "trough plasma concentrations", "setting": "BKI-1294 plasma exposure; 48 h after 4th oral dose of 100 mg/kg", "value": "1.4 ± 1.1", "unit": "µM"}, {"measurement": "trough plasma concentrations", "setting": "BKI-1294 plasma exposure; 48 h after 5th oral dose of 100 mg/kg", "value": "1.3 ± 0.8", "unit": "µM"}, {"measurement": "plasma protein binding (bound)", "setting": "[1]", "value": 85, "unit": "%"}, {"measurement": "plasma protein binding (bound)", "setting": "[2]", "value": 85, "unit": "%"}, {"measurement": "plasma protein binding (bound)", "setting": "[3]", "value": 52, "unit": "%"}, {"measurement": "plasma protein binding (bound)", "setting": "[4]", "value": 85, "unit": "%"}, {"measurement": "safety of oral administration", "setting": "[5]; N. caninum-infected pregnant sheep, oral 100 mg/kg x5", "value": "safe"}, {"measurement": "Diarrhoea, bloody stools, and behavioural disorders", "setting": "[5]; oral 100 mg/kg, 5 doses every other day, pregnant sheep", "value": "not observed"}, {"measurement": "rectal temperatures versus infected/untreated group", "setting": "[6]", "value": "significantly lower increase in rectal temperatures"}, {"measurement": "IFNγ levels versus infected/untreated group", "setting": "IFNγ; day 7 pi, blood stimulated with N. caninum antigen, P < 0.0001", "value": "higher IFNγ levels"}, {"measurement": "IFNγ levels relative to infected/untreated group", "setting": "IFNγ; days 14, 21 and 28 pi, not significant", "value": "approximately 10 fold"}, {"measurement": "IgG levels against N. caninum soluble antigens versus infected/untreated group", "setting": "[7]; days 14, 21 and 28 pi", "value": "lower antibody response"}, {"measurement": "IgG levels against N. caninum soluble antigens versus infected/untreated group", "setting": "[7]; from day 35 pi onwards", "value": "no significant differences"}, {"measurement": "anti-NcSAG1 IgG levels versus infected/untreated group", "setting": "NcSAG1", "value": "lower anti-NcSAG1 IgG levels"}, {"measurement": "median day of foetal death", "setting": "[8]; G1 infected/treated (G2: 45)", "value": 44, "unit": "day pi"}, {"measurement": "foetal mortality (sheep whose foetuses died, 7 out of 8)", "setting": "[8]; G1 infected/treated, same in G2 untreated", "value": 87, "unit": "%"}, {"measurement": "foetal survival rate versus infected/untreated group", "setting": "[8]; log-rank test", "value": "no significant differences"}, {"measurement": "parasite burden in placentomes versus infected/untreated group", "setting": "Neospora caninum", "value": "No significant differences"}, {"measurement": "efficacy against abortion", "setting": "[9]", "value": 71, "unit": "%"}, {"measurement": "efficacy against vertical transmission", "setting": "[9]", "value": 53, "unit": "%"}, {"measurement": "IC50", "setting": "Nc-Spain7 isolate", "value": "270 ± 20", "unit": "nM"}, {"measurement": "CNS crossing", "setting": "[10]", "value": 30, "unit": "%"}, {"measurement": "bioavailability lower than BKI-1553", "setting": "[10]", "value": 30, "unit": "fold"}, {"measurement": "plasma clearance", "setting": "[10]", "value": "high plasma clearance"}, {"measurement": "PPB in mice", "setting": "[11]", "value": 85, "unit": "%"}, {"measurement": "safety of repeated oral administration", "setting": "[12]", "value": "safe, both locally and systemically"}]}
